pEC50, pIC50: −log10 of the molar value. The source made the active and inactive calls. The calls are words filed in the database; no cut-off is given here.

The values below come from ChEMBL document CHEMBL4038304, “Chiral Indolylarylsulfone Non-Nucleoside Reverse Transcriptase Inhibitors as New Potent and Broad Spectrum Anti-HIV-1 Agents” (J Med Chem, 2017).

Data set [1] is described as follows: Cytotoxicity against human MT4 cells assessed as cell viability by MTT assay. Format: cell-based. The method in brief: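 Uninfected MT-4 cells scored for viability by MTT. […] Values are means of two to three independent experiments, each run in triplicate.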
In data set [2] the test system is Human immunodeficiency virus 1. Put plainly: Antiviral activity against HIV1 NL4-3 infected in human […] cells assessed as protection against virus-induced cytopathic effect measured on day 5 post infection by MTT assay. It counts as functional, cell-based. The settings on record: Human immunodeficiency virus 1, NL4-3, 120 h. The method in brief: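 Values are means of two to three independent experiments, each run in triplicate. The lowest detectable concentration is reported where activity fell below the assay limit.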
On the technique in general: Damage to the host cells serves as the signal in cytopathic effect assays.

In data set [3] the test system is Human immunodeficiency virus 1. Put plainly: Antiviral activity against HIV1 harboring reverse transcriptase K103N mutant infected in human […] cells assessed as protection against virus-induced cytopathic effect measured on day 5 post infection by MTT assay. Format: functional, cell-based. The note with it: Human immunodeficiency virus 1, 120 h.
Data set [4] relates to Human immunodeficiency virus 1. The data set can be described thus: Antiviral activity against HIV1 harboring reverse transcriptase Y181C mutant infected in human […] cells assessed as protection against virus-induced cytopathic effect measured on day 5 post infection by MTT assay. Format: functional, cell-based. The note with it: Human immunodeficiency virus 1, 120 h.
For data set [5], the system named is Human immunodeficiency virus 1. The data set can be described thus: Antiviral activity against HIV1 harboring reverse transcriptase Y188L mutant infected in human […] cells assessed as protection against virus-induced cytopathic effect measured on day 5 post infection by MTT assay. Format: functional, cell-based. The note with it: Human immunodeficiency virus 1, 120 h.

Data set [6] relates to Human immunodeficiency virus 1. The data set can be described thus: Antiviral activity against HIV1 harboring reverse transcriptase K103N /[…] double mutant infected in human […] cells assessed as protection against virus-induced cytopathic effect measured on day 5 post infection by MTT assay. Format: functional, cell-based. The note with it: Human immunodeficiency virus 1, 120 h.

Data set [7] deals with BV-2. The data set can be described thus: Antineuroinflammatory activity in C57BL/6 mouse BV2 cells assessed as inhibition of LPS-induced nitric oxide production at 1 to 10 uM after 24 hrs by Griess assay. It counts as functional, cell-based.
The subject of data set [8] is BV-2. The data set can be described thus: Downregulation of iNOS mRNA levels in C57BL/6 mouse BV2 cells at 1000 nM after 24 hrs by RT-PCR assay. Format: functional, cell-based.
Data set [9] concerns BV-2. Put plainly: Effect on CD163 mRNA levels in C57BL/6 mouse BV2 cells at 1000 nM after 24 hrs by RT-PCR assay. Format: functional, cell-based.
Data set [10] deals with BV-2. Put plainly: Effect on fizz mRNA levels in C57BL/6 mouse BV2 cells at 1000 nM after 24 hrs by RT-PCR assay. It counts as functional, cell-based.
The test system of data set [11] is BV-2. The data set can be described thus: Cytotoxicity against C57BL/6 mouse BV2 cells assessed as effect on cell proliferation rate at 10 to 10000 nM up to 48 hrs by MTT assay. It counts as cell-based. The note with it: bv-2, 48 h, 10 µM. The method in brief: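 BV2 microglial cells cultured with compound at 10, 102, 103 and 104 nM, then proliferation rate measured.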
In general terms: Formazan colour is commonly taken as a measure of viable cells.

Data set [12] has as its system hippocampal neurons (Mus musculus). Put plainly: Neuroprotective activity against glutamate-induced excitotoxicity in C57BL/6 mouse hippocampal neurons assessed as increase in cell viability at 1000 nM preincubated for 30 mins followed by reincubation in conditioned culture media for 18 hrs in presence of glutamate by hemacytometric analysis.
Data set [13] is described as follows: Selectivity index, ratio of CC50 for human MT4 cells to EC50 for HIV1 NL4-3 infected in human MT4 cells. Format: toxicity, cell-based. The settings on record: read-out: Ratio CC50/EC50. A digest of the protocol: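 SI computed as CC50/EC50, using the MTT-based CC50 in uninfected MT-4 cells and the MTT-based EC50 against HIV-1 NL4-3-induced cell death in MT-4 cells. Experiments were run in triplicate, two to three times.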

For data set [14], the system named is Human immunodeficiency virus 1. The data set can be described thus: Ratio of EC50 for HIV-1 harboring reverse transcriptase K103N mutant infected in human MT4 cells to EC50 for HIV1 NL4-3 infected in human MT4 cells. It counts as functional. The method in brief:
(§1)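 Fold change calculated as EC50 against the stated resistant mutant HIV-1 strain divided by EC50 against wild-type NL4-3. Both EC50s come from MTT read-out of virus-induced death in MT-4 cells, mean of two to three independent experiments each in triplicate.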

For data set [15], the system named is Human immunodeficiency virus 1. Put plainly: Ratio of EC50 for HIV-1 harboring reverse transcriptase Y181C mutant infected in human MT4 cells to EC50 for HIV1 NL4-3 infected in human MT4 cells. It counts as functional. A digest of the protocol:
as §1

The test system of data set [16] is Human immunodeficiency virus 1. Put plainly: Ratio of EC50 for HIV-1 harboring reverse transcriptase Y188L mutant infected in human MT4 cells to EC50 for HIV1 NL4-3 infected in human MT4 cells. It counts as functional. A digest of the protocol: as §1
Data set [17] deals with Human immunodeficiency virus 1. Put plainly: Ratio of EC50 for HIV-1 harboring reverse transcriptase K103N/[…] double mutant infected in human MT4 cells to EC50 for HIV1 NL4-3 infected in human MT4 cells. Format: functional. The method in brief: as §1
Data set [18] concerns BV-2. Put plainly: Downregulation of CD86 mRNA levels in C57BL/6 mouse BV2 cells at 1000 nM after 24 hrs by RT-PCR assay. Format: functional, cell-based.
Data set [19] concerns the target Human immunodeficiency virus type 1 reverse transcriptase (Human immunodeficiency virus 1, UniProt Q72547). Put plainly: Inhibition of HIV1 NL4-3 reverse transcriptase His-tagged p66/p51 associated RNA dependent DNA polymerase activity expressed in Escherichia coli assessed as reduction in [3H]dTTP incorporation using poly(rA)/oligo(dT) as template/primer by scintillation counting analysis.

For data set [20], the target named is Human immunodeficiency virus type 1 reverse transcriptase (Human immunodeficiency virus 1, UniProt Q72547, K103N). The data set can be described thus: Inhibition of HIV1 reverse transcriptase p66 K103N mutant associated RNA dependent DNA polymerase activity expressed in Escherichia coli assessed as reduction in [3H]dTTP incorporation using poly(rA)/oligo(dT) as template/primer by scintillation counting analysis.

The target of data set [21] is Human immunodeficiency virus type 1 reverse transcriptase (Human immunodeficiency virus 1, UniProt Q72547, Y181I). Put plainly: Inhibition of HIV1 reverse transcriptase p66 Y181I mutant associated RNA dependent DNA polymerase activity expressed in Escherichia coli assessed as reduction in [3H]dTTP incorporation using poly(rA)/oligo(dT) as template/primer by scintillation counting analysis.

Data set [22] is described as follows: Inhibition of HIV1 reverse transcriptase p66 K103N/[…] double mutant associated RNA dependent DNA polymerase activity expressed in Escherichia coli assessed as reduction in [3H]dTTP incorporation using poly(rA)/oligo(dT) as template/primer by scintillation counting analysis. Details: species or system Human immunodeficiency virus 1.
In data set [23] the target is Human immunodeficiency virus type 1 reverse transcriptase (Human immunodeficiency virus 1, UniProt Q72547, Y181C). The data set can be described thus: Inhibition of HIV1 reverse transcriptase p66 Y181C mutant associated RNA dependent DNA polymerase activity expressed in Escherichia coli assessed as reduction in [3H]dTTP incorporation using poly(rA)/oligo(dT) as template/primer by scintillation counting analysis.

As a reminder, the CC50 is the concentration at which the toxic effect on the cells reaches its halfway point. Broadly, the pEC50 is the EC50 on a negative log10 scale, so that one unit is a factor of ten. On to `O=C1Nc2ccc(Cl)cc2[C@@](C#CC2CC2)(C(F)(F)F)O1` [EFAVIRENZ], for which, in [1], the cytotoxic concentration (CC50) is above 15800 nM. The pEC50 in data set [2] is 7.80; in data set [3] it was 6.89; in [4], 6.80; in data set [5] it was 6.12; in [6], below 6.50. Also, the result in data set [7] and in data set [8] was Active. In addition, the result in data set [9], in data set [10] and in data set [12] was inactive. Moreover, the Activity entry in data set [11] is given as “Non-Toxic”.

In the case of `Cc1cc(C)cc(S(=O)(=O)c2c(C(=O)NC(C)C(=O)NCc3ccncc3)[nH]c3ccc(Cl)cc23)c1` (racemic), the CC50 in data set [1] came to 19500 nM. The pEC50 in [2] was 9.70; in data set [3], 8.72; in data set [4] it was 7.68; in data set [5], 6.09; in [6], 6.08. Besides, in data set [13], the selectivity ratio was found to be 102000. In addition, the “Ratio EC50” value is given as 52 in data set [14], 105 in [15], 4095 in data set [16] and 4190 in data set [17]. Besides, the outcome in data set [7], in data set [8], in data set [18] and in [12] was Active. Moreover, the outcome in [9] and in data set [10] was inactive. The Activity entry in data set [11] is reported as “Non-Toxic”.

The pIC50 is the negative decadic logarithm of the IC50, by convention in mol/L. For the molecule `Cc1cc(C)cc(S(=O)(=O)c2c(C(=O)N[C@@H](C)C(=O)NCc3ccncc3)[nH]c3ccc(Cl)cc23)c1`, the pEC50 in data set [2] is 9.15; in [3], 9.15; in data set [4], 9.15; in data set [5], 6.18; in data set [6], 6.07. The pIC50 in data set [19] was 6.30; in data set [20], 6.38; in data set [21], 6.06; in [22], below 4.40; in data set [23], 6.06.
